Source: publication PMC12495087 (ESMO Open, 2025)

Legend:
[1] = tested on: tumors with cfDNA-detected RET alterations; assay: clinical outcome by cfDNA RET alteration; format: in vivo, human
Method in brief: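 Adults with advanced RET-altered solid tumours took oral drug once daily in 28-day cycles (10–150 mg dose escalation; expansion at recommended phase II dose). RET status came from plasma cfDNA drawn at screening (within 28 days pre-dose), cycle 1 day 15 (±2 days) and cycle 2 day 1. Investigator assessed response by RECIST v1.1 in patients with evaluable response and tumour-size change. ORR/DCR given with two-sided 95% exact CIs.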

RET G810 = conditions: cited from earlier work
[2] = tested on: advanced solid tumors with RET gene alteration; assay: phase I study: tumor response per RECIST v.1.1, evaluable analysis set; format: in vivo, human
Method in brief: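 Investigator assessed response by RECIST v1.1. Drug was taken orally once daily in 28-day cycles, 10–150 mg in part A escalation and 75 mg in part B expansion, until progression. ORR and DCR summarised with two-sided 95% exact CIs. Duration of response and other time-to-event endpoints estimated by Kaplan–Meier.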

RET-mutant MTC = assay: phase I study: tumor response per RECIST v.1.1, MTC; format: in vivo, human
[3] = tested on: RET-fusion-positive NSCLC; assay: phase I study: tumor response per RECIST v.1.1, NSCLC; format: in vivo, human
[4] = phase I study: plasma pharmacokinetics; format: in vivo, human
RET = conditions: read-out: kd, potency against RET; cited from earlier work
[5] = tested on: tumors with local RET results; assay: clinical outcome by local RET result; format: in vivo, human
Method in brief: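 RET alteration was confirmed locally by DNA- or RNA-based assays of tumour tissue or blood. Patients took oral drug once daily in 28-day cycles (10–150 mg escalation; expansion at recommended phase II dose). Investigator assessed response by RECIST v1.1 in patients with evaluable overall response and percent tumour-size change from baseline. ORR and DCR summarised with two-sided 95% exact CIs.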

[6] = 58 patients with cfDNA RET alterations
[7] = cfDNA RET alteration total, n = 58

## COc1cc2cc(-c3ccc(CC(=O)Nc4cc(C(C)(C)C(F)(F)F)no4)cn3)cnc2cc1OC [BOS172738]
[1]; [6]
  partial responses as best response: 29%
  progressive disease as best response: 28%
  stable disease as best response: 43%
[1]; [7]
  BOR: PD: 16 (28) n (%)
  BOR: PR: 17 (29) n (%)
  BOR: SD: 25 (43) n (%)
  DCR (PR + SD): 42 (72) n (%)
  ORR: 17 (29) n (%)
[1]; cfDNA RET fusions + SNV, n = 2
  BOR: PD: 1 (50) n (%)
  BOR: PR: 1 (50) n (%)
  BOR: SD: 0 n (%)
  DCR (PR + SD): 1 (50) n (%)
  ORR: 1 (50) n (%)
[1]; cfDNA RET fusions, n = 37
  BOR: PD: 6 (16) n (%)
  BOR: PR: 12 (32) n (%)
  BOR: SD: 19 (51) n (%)
  DCR (PR + SD): 31 (84) n (%)
  ORR: 12 (32) n (%)
[1]; cfDNA SNV, n = 19
  BOR: PD: 9 (47) n (%)
  BOR: PR: 4 (21) n (%)
  BOR: SD: 6 (32) n (%)
  DCR (PR + SD): 10 (53) n (%)
  ORR: 4 (21) n (%)
RET G810
  activity against RET G810 resistance: able to overcome RET G810 resistance
[2]; 100 mg dose, part A
  objective DCR (ODCR): 93%
[2]; all confirmed responders
  median time to response: 1.79 months
[2]; one patient with brain metastases, first post-baseline scan
  reduction in brain target lesions: 43%
[2]; overall, evaluable analysis set
  median PFS: 7.16 months
[2]; parts A and B total, N=101
  BOR: CR: No patients
[2]; patients with brain metastases
  intracranial activity: intracranial activity was also observed
RET-mutant MTC; MTC
  median PFS: 12.75 months
RET-mutant MTC; confirmed responders with MTC
  median DoR: 19.15 months
[3]; NSCLC
  median PFS: 6.18 months
[3]; confirmed responders with NSCLC
  median DoR: 10.17 months
[4]; after dosing, cycle 1 day 1 and day 15
  plasma concentrations remained quantifiable through: ≥ 24 h
[4]; human, plasma, oral
  half-life: 41.9 to 84.1 h
[4]; human, plasma, oral, cycle 1 day 1, range across all dose levels
  Tmax: 3 to 10 h
[4]; human, plasma, oral, cycle 1 day 15, range across dose levels
  Tmax: 1 to 3.1 h
[4]; most treatment groups, based on mean trough concentration and effective t½
  steady state reached by: ≤ 15 days
RET
  Kd: ≤ 1 nM
[5]; local Indel, n = 6
  BOR: PD: 1 (17) n (%)
  BOR: PR: 1 (17) n (%)
  BOR: SD: 4 (67) n (%)
  DCR (PR + SD): 5 (83) n (%)
  ORR: 1 (17) n (%)
[5]; local RET fusions, n = 57
  BOR: PD: 10 (18) n (%)
  BOR: PR: 21 (37) n (%)
  BOR: SD: 26 (46) n (%)
  DCR (PR + SD): 47 (82) n (%)
  ORR: 21 (37) n (%)
[5]; local RET total, n = 93
  BOR: PD: 20 (22) n (%)
  BOR: PR: 28 (30) n (%)
  BOR: SD: 45 (48) n (%)
  DCR (PR + SD): 73 (78) n (%)
  ORR: 28 (30) n (%)
[5]; local SNV, n = 30
  BOR: PD: 9 (30) n (%)
  BOR: PR: 6 (20) n (%)
  BOR: SD: 15 (50) n (%)
  DCR (PR + SD): 21 (70) n (%)
  ORR: 6 (20) n (%)
